Measured values reported in paper PMC4804314 (Pharmacology Research & Perspectives, 2016).

What was measured:
[1] = tested on: sandwich‐cultured mouse (NMRI) hepatocytes; test: Hepatobiliary disposition in sandwich-cultured mouse hepatocytes; format: in vitro ADME; conditions: for BEI / CLbiliary / Intracellular concentration / Cellular accumulation Avg. / Total accumulation Avg.: 20 min; for Cellular accumulation Avg. / Total accumulation Avg.: mean ± SD of triplicate wells
[2] = Plasma pharmacokinetics in Cynomolgus monkey after i.v. bolus; format: in vivo, Cynomolgus monkey (Macaca fascicularis)
How it was run: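 Female Cynomolgus monkeys (n = 3), single i.v. bolus of [14C]-test compound. Plasma was sampled predose and at 0.1, 0.5, 1.0, 2, 4, 8, 24 and 48 h. Total radioactivity was read by LSC and parent compound by LC/MS/MS. PK parameters came from noncompartmental analysis as in mouse.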

[3] = Metabolite profiling of monkey plasma, urine and feces by radio-HPLC; format: in vivo, Cynomolgus monkey (Macaca fascicularis); conditions: Cynomolgus monkey, i.v.
How it was run: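 Monkey samples after i.v. [14C]-test compound, 2.0 mg/kg. Plasma at 0.1–8 h was extracted twice with ethanol and centrifuged, and extracts went to LSC and radio-HPLC. Precipitates were combusted for total radioactivity. Urine (0–8 h, 8–24 h, then 24-h intervals to 120 h) was evaporated and reconstituted in mobile phase. Feces were processed as for mouse. Isocratic acetonitrile/ammonium acetate pH 4 on RP8e, UV 230 nm with radiodetection.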

[4] = tested on: rat hepatocytes; test: Metabolism in cultured rat hepatocytes; format: in vitro ADME; conditions: 1 and 10 µg/mL, up to 24 h
[5] = NADPH-dependent metabolism by monkey liver microsomes; format: in vitro ADME; conditions: monkeys, 10 and 100 µM, up to 6 h
[6] = Distribution of radioactivity in pigmented mice; format: in vivo; conditions: eyes and skin
[7] = Physicochemical properties
[8] = Plasma pharmacokinetics in rat after i.v. bolus; format: in vivo, Wistar rat; conditions: for clearance / half-life: in vivo
How it was run: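 Wistar rats, intravenous bolus. Plasma was sampled at 0.1, 0.25, 0.5, 1, 2, 4 and 6 h postadministration.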

[9] = NADPH-dependent metabolism by human liver microsomes; format: in vitro ADME; conditions: humans, 10 and 100 µM, up to 6 h
[10] = Plasma pharmacokinetics in mouse after i.v. bolus; format: in vivo, mouse (NMRI); conditions: for level at 0.1 h / level at 0.25 h / level at 2 h: NMRI, plasma
How it was run: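 Male and female NMRI mice, i.v. bolus of [14C]-test compound, 2.5 mg/kg (4.2 μmol/kg). Blood was taken by exsanguination under anesthesia (n = 3/time point) and spun 2 min at 10,000g. Plasma was counted by LSC from predose to 72 h. A separate unlabeled-dose study gave plasma from predose to 8 h for parent by validated LC/MS/MS. Noncompartmental analysis was used, with clearance related to hepatic blood flow.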

[11] = Metabolite profiling of mouse plasma, urine and feces by radio-HPLC; format: in vivo, mouse (NMRI); conditions: for dose excreted: NMRI, mouse
How it was run: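 Mouse samples after i.v. [14C]-test compound, 2.5 mg/kg. Plasma at 0.1 and 0.25 h was extracted twice with ethanol. Fecal precipitates were sonicated with ethanol at 40°C/2 h, and unextracted residue was combusted. Extracts ran on isocratic radio-HPLC: acetonitrile/0.05 mol/L ammonium acetate pH 4 (19/80, v/v), RP8e column, 1 mL/min, UV 230 nm plus radiodetector. Excreted radioactivity was given as % dose.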

[12] = Plasma pharmacokinetics in rabbit after i.v. infusion; format: in vivo, Chinchilla rabbit
How it was run: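 Chinchilla rabbits received a 4-h infusion into the ear vein at 50, 150 or 450 mg/kg/d. Plasma was sampled before and at 2, 4, 4.25, 4.5, 5, 7 and 10 h after infusion start.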

[13] = tested on: human hepatocytes; test: Metabolism in cultured human hepatocytes; format: in vitro ADME; conditions: 1 and 10 µg/mL, up to 24 h
[14] = Biological stability of the radiolabel; format: in vivo, rat; conditions: rats, within 72 h after dosing
[15] = Quantitative tissue distribution; format: in vivo, mouse (NMRI); conditions: for dose found in the carcasses: 24 h postdose
How it was run: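 Male and female NMRI mice got i.v. [14C]-test compound, 2.5 mg/kg (n = 3/time), with tissues excised at 0.1, 0.5, 2, 8 and 24 h. Larger organs were homogenized and small tissues taken whole. Carcasses were included. Samples were dried at about 60°C for 12 h, combusted in a sample oxidizer and read by LSC.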

[16] = Excretion of total radioactivity in mouse; format: in vivo, mouse (NMRI)
How it was run: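 Male and female NMRI mice got an i.v. bolus of [14C]-test compound, 2.5 mg/kg. Urine and feces were collected 0–8 h, 8–24 h, then every 24 h to 120 h. Urine from timed pooled samples (n = 3) was counted by LSC. Feces were homogenized in water with carboxymethylcellulose, and 1 g aliquots were dried at 60°C/12 h and combusted. Minced carcasses (0.5 g aliquots) and tail segments were combusted for residual radioactivity.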

[17] = cynomolgus monkey, in vivo, iv, 2 mg/kg
[18] = female, cynomolgus monkey, plasma, iv, 2 mg/kg

Question: With `CC(C)[C@H]1C(=O)N[C@@H](CCCN=C(N)N)C(=O)NCC(=O)N[C@@H](CC(=O)O)C(=O)N[C@H](Cc2ccccc2)C(=O)N1C` [cilengitide, cyclo‐(Asp‐D‐Phe‐N‐MeVal‐Arg‐Gly)] as the compound, how does the uptake into hepatocytes [1] read?
Answer: The uptake into hepatocytes was “fairly robust”.

Question: And the BEI ([1]; 10 μmol/L)?
Answer: The BEI was 29.3%.

Question: What about the CLbiliary ([1]; 10 μmol/L) of the same compound?
Answer: The CLbiliary was 0.701 mL/min/kg.

Question: And the Intracellular concentration ([1]; 10 μmol/L)?
Answer: The Intracellular concentration was 4.13 µM.

Question: What about the “Cellular accumulation Avg.” value ([1]; 10 μmol/L) of the same compound?
Answer: Its value is 33.3 ± 1.4 pmol/mg.

Question: What about the “Total accumulation Avg.” value ([1]; 10 μmol/L) of the same compound?
Answer: The value was 47.1 ± 1.7 pmol/mg.

Question: What about the BEI ([1]; 250 μmol/L) of the same compound?
Answer: Its BEI is 43.3%.

Question: What about the CLbiliary ([1]; 250 μmol/L) of the same compound?
Answer: Its CLbiliary is 2.74 mL/min/kg.

Question: What about the Intracellular concentration ([1]; 250 μmol/L) of the same compound?
Answer: Its Intracellular concentration is 219 µM.

Question: What about the “Cellular accumulation Avg.” value ([1]; 250 μmol/L) of the same compound?
Answer: Its value is 1768 ± 14 pmol/mg.

Question: And the “Total accumulation Avg.” value ([1]; 250 μmol/L)?
Answer: Its value is 3115 ± 32 pmol/mg.

Question: And the “biliary efflux (BEI)” value ([1]; 10 and 250 μmol/L)?
Answer: The value was 30–40%.

Question: What about the “intracellular concentration (Cic)” value ([1]; exposure 10 μmol/L) of the same compound?
Answer: Its value is 4.13 µmol/L.

Question: What about the “intracellular concentration (Cic)” value ([1]; exposure 250 μmol/L) of the same compound?
Answer: Its value is 219 µmol/L.

Question: What about the half-life ([2]; cynomolgus monkey, in vivo) of the same compound?
Answer: The half-life was 75 min.

Question: What about the clearance ([2]; cynomolgus monkey, in vivo, Plasma CL, monkey, value used for allometry) of the same compound?
Answer: The clearance was 4.83 mL/min/kg.

Question: And the AUC [2, 17]?
Answer: Its AUC is 6460 ng·h/mL.

Question: And the Vd [2, 17]?
Answer: The Vd was 0.35 L/kg.

Question: And the half-life [2, 17]?
Answer: Its half-life is 66 min.

Question: What about the level at 0.1 h [2, 18] of the same compound?
Answer: The level at 0.1 h was 7020 ng/mL.

Question: What about the level at 0.5 h [2, 18] of the same compound?
Answer: Its level at 0.5 h is 3400 ng/mL.

Question: What about the level at 8 h [2, 18] of the same compound?
Answer: Its level at 8 h is 24.6 ng/mL.

Question: And the “clearance as share of hbf” value ([2]; monkey)?
Answer: The value was 12%.

Question: And the “unchanged drug in plasma, share of total drug‐related material” value [3]?
Answer: The value was greater than 85%.

Question: What about the “metabolism by cultured hepatocytes” value [4] of the same compound?
Answer: Its value is “poorly metabolized”.

Question: What about the “metabolism by liver microsomes” value [5] of the same compound?
Answer: The value was “poorly metabolized”.

Question: What about the melanin binding [6] of the same compound?
Answer: The melanin binding was “no relevant melanin binding”.

Question: And the solubility [7]?
Answer: The solubility was “high”.

Question: And the “partition coefficient Po/w” value ([7]; octanol–water)?
Answer: The value was 0.0096.

Question: And the “clearance as share of hepatic blood flow (hbf)” value (from here on “clearance as share … (hbf)”) [8]?
Answer: Its value is “approximately 20%”.

Question: And the level at 0.1 h ([8]; Wistar, plasma, iv, 2.5 mg/kg)?
Answer: The level at 0.1 h was 5360 to 5870 ng/mL.

Question: What about the clearance [8] of the same compound?
Answer: The clearance was 16.3 mL/min/kg.

Question: And the half-life [8]?
Answer: Its half-life is 30 min.

Question: What about the clearance ([8]; iv, 2.5 mg/kg) of the same compound?
Answer: Its clearance is roughly 16.3 mL/min/kg.

Question: What about the half-life ([8]; iv, 2.5 mg/kg) of the same compound?
Answer: Its half-life is 14.4 to 30 min.

Question: What about the “metabolism by liver microsomes” value [9] of the same compound?
Answer: Its value is “poorly metabolized”.

Question: What about the “clearance as share … (hbf)” value ([10]; female mice) of the same compound?
Answer: The value was 60%.

Question: And the level at 0.1 h ([10]; female, mouse, iv, 2.5 mg/kg)?
Answer: The level at 0.1 h was 2490 ng/mL.

Question: What about the level at 0.25 h ([10]; female, mouse, iv, 2.5 mg/kg) of the same compound?
Answer: The level at 0.25 h was 448 ng/mL.

Question: What about the level at 2 h ([10]; female, mouse, iv, 2.5 mg/kg) of the same compound?
Answer: Its level at 2 h is 6.3 ng/mL.

Question: And the “clearance as share … (hbf)” value ([10]; male mice)?
Answer: The value was 105%.

Question: And the level at 0.1 h ([10]; male, mouse, iv, 2.5 mg/kg)?
Answer: Its level at 0.1 h is 1240 ng/mL.

Question: What about the level at 0.25 h ([10]; male, mouse, iv, 2.5 mg/kg) of the same compound?
Answer: Its level at 0.25 h is 439 ng/mL.

Question: And the level at 2 h ([10]; male, mouse, iv, 2.5 mg/kg)?
Answer: Its level at 2 h is 8 ng/mL.

Question: What about the clearance ([10]; mouse, in vivo, Plasma CL, value used for allometry) of the same compound?
Answer: The clearance was 63.5 mL/min/kg.

Question: What about the Vd ([10]; mouse, in vivo, Vdss, range over both species (mouse and monkey)) of the same compound?
Answer: Its Vd is 0.32 to 1.6 L/kg.

Question: What about the AUC ([10]; mouse, in vivo, iv, 2.5 mg/kg, AUC0‐∞ of parent drug, male mice, 2.5 mg/kg i.v.) of the same compound?
Answer: Its AUC is 440 ng·h/mL.

Question: What about the Vd ([10]; mouse, in vivo, iv, 2.5 mg/kg, apparent Vdss, female mice, 2.5 mg/kg i.v.) of the same compound?
Answer: The Vd was 0.56 L/kg.

Question: What about the Vd ([10]; mouse, in vivo, iv, 2.5 mg/kg, apparent Vdss, male mice, 2.5 mg/kg i.v.) of the same compound?
Answer: Its Vd is 1.6 L/kg.

Question: What about the clearance ([10]; mouse, in vivo, iv, 2.5 mg/kg, plasma clearance, female mice, 2.5 mg/kg i.v.) of the same compound?
Answer: The clearance was 53.3 mL/min/kg.

Question: What about the clearance ([10]; mouse, in vivo, iv, 2.5 mg/kg, plasma clearance, male mice, 2.5 mg/kg i.v.) of the same compound?
Answer: Its clearance is 94.7 mL/min/kg.

Question: What about the half-life ([10]; mouse, in vivo, t1/2, mouse, value used for allometry) of the same compound?
Answer: Its half-life is 20.4 min.

Question: What about the dose excreted ([11]; female, feces) of the same compound?
Answer: Its dose excreted is 66.2%.

Question: And the dose excreted ([11]; female, feces, iv, 2.5 mg/kg)?
Answer: Its dose excreted is 66%.

Question: What about the dose excreted ([11]; female, urine, iv, 2.5 mg/kg) of the same compound?
Answer: The dose excreted was 28%.

Question: What about the “unchanged drug in feces (fecal/biliary secretion)” value ([11]; male mice) of the same compound?
Answer: Its value is 87.2 % of the administered dose.

Question: What about the dose excreted ([11]; male, feces, iv, 2.5 mg/kg) of the same compound?
Answer: Its dose excreted is 87%.

Question: And the dose excreted ([11]; male, urine, iv, 2.5 mg/kg)?
Answer: The dose excreted was 7%.

Question: What about the level at 4 h ([12]; Chinchilla, rabbit, plasma, iv, 50 mg/kg) of the same compound?
Answer: The level at 4 h was 34200 to 38500 ng/mL.

Question: What about the “clearance in comparison to hbf” value ([12]; female rabbits) of the same compound?
Answer: The value was roughly 15%.

Question: What about the clearance ([12]; rabbit, in vivo) of the same compound?
Answer: Its clearance is 6 mL/min/kg.

Question: What about the half-life ([12]; rabbit, in vivo, 450 mg/kg, apparent half‐life, rabbit, 450 mg/kg dose group) of the same compound?
Answer: Its half-life is roughly 60 min.

Question: What about the “metabolism by cultured hepatocytes” value [13] of the same compound?
Answer: The value was “poorly metabolized”.

Question: And the “dose exhaled as [^14C]‐CO2” value [14]?
Answer: The value was “less than 0.1 % of the dose”.

Question: And the “dose found in the carcasses” value ([15]; female mice)?
Answer: The value was 0.4 % of the dose.

Question: What about the “dose found in the carcasses” value ([15]; male mice) of the same compound?
Answer: The value was 0.8 % of the dose.

Question: And the “concentrations in reproductive organs relative to plasma” value ([15]; mice, after 8 h)?
Answer: Its value is 6–14 times higher.

Question: What about the “extent of renal excretion” value [16] of the same compound?
Answer: The value was 10%.
